Read-outs that look alike come from different tables or passages of the source.
Columns and labels:
[1] = Safety/tolerability: adverse events in RSV-infected infants; assay type: in vivo, human
How it was run: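 Adverse events were recorded over 28 days in infants given oral drug or placebo once daily for 7 days. Events were graded with the DMID Pediatric Toxicity Tables (November 2007), and the investigator judged relatedness to study drug. Events causing rehospitalisation were counted as serious. Vital signs, ECGs and physical examination were also done.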

RSV infection = assay: Clinical course of RSV infection; assay type: in vivo, human; conditions: JNJ-8678 (combined)
How it was run: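 Infants (>1 to ≤24 months, term-born, hospitalised ≤72 h before randomisation with PCR-confirmed RSV) got oral drug or placebo once daily for 7 days (4:1 randomisation) and were followed 28 days. Outcomes were hospital stay and time to clinical stability: the latest of end of supplemental oxygen, end of supplemental feeding, normal heart rate and normal respiratory rate. Times were shown as Kaplan-Meier curves. Clinician and caregivers completed PRESORS symptom questionnaires electronically.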

RSV-A and RSV-B strains = conditions: panel of laboratory-derived and clinically isolated RSV-A and RSV-B strains, in vitro; cited from earlier work
[2] = assay type: in vivo, human
How it was run: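 Population PK model built in adults and scaled to paediatrics, fitted to sparse heel- or finger-prick capillary samples. Weight-based oral doses were given once daily for 7 days in three age cohorts (≥6–≤24, 3–<6, >1–<3 months). Doses were escalated after data review committee assessment of PK and safety. AUC24h, Cmin and Cmax were estimated at day 1 and day 7, as mean with CV%.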

[3] = cohort 1a (≥6 to ≤24 mo), 2 mg/kg QD oral, n=4, Day 1
[4] = cohort 1a (≥6 to ≤24 mo), 2 mg/kg QD oral, n=4, Day 7
[5] = cohort 1b (≥6 to ≤24 mo), 6 mg/kg QD oral, n=4, Day 1
[6] = cohort 1b (≥6 to ≤24 mo), 6 mg/kg QD oral, n=4, Day 7
[7] = cohort 1c (≥6 to ≤24 mo), 8 mg/kg QD oral, n=4, Day 1
[8] = cohort 1c (≥6 to ≤24 mo), 8 mg/kg QD oral, n=4, Day 7
[9] = cohort 2a (≥3 to <6 mo), 1.5 mg/kg QD oral, n=4, Day 1
[10] = cohort 2a (≥3 to <6 mo), 1.5 mg/kg QD oral, n=4, Day 7
[11] = cohort 2b (≥3 to <6 mo), 4.5 mg/kg QD oral, n=4, Day 1
[12] = cohort 2b (≥3 to <6 mo), 4.5 mg/kg QD oral, n=4, Day 7
[13] = cohort 2c (≥3 to <6 mo), 6 mg/kg QD oral, n=1, Day 1
[14] = cohort 2c (≥3 to <6 mo), 6 mg/kg QD oral, n=1, Day 7
[15] = cohort 3a (>1 to <3 mo), 1 mg/kg QD oral, n=4, Day 1
[16] = cohort 3a (>1 to <3 mo), 1 mg/kg QD oral, n=4, Day 7
[17] = cohort 3b (>1 to <3 mo), 3 mg/kg QD oral, n=4, Day 1
[18] = cohort 3b (>1 to <3 mo), 3 mg/kg QD oral, n=4, Day 7
[19] = cohort 3c (>1 to <3 mo), 5 mg/kg QD oral, n=4, Day 1
[20] = cohort 3c (>1 to <3 mo), 5 mg/kg QD oral, n=4, Day 7
[21] = cohort 1d (≥6 to ≤24 mo), 9 mg/kg QD oral, n=4, Day 1
[22] = cohort 1d (≥6 to ≤24 mo), 9 mg/kg QD oral, n=4, Day 7

Structure (SMILES): CS(=O)(=O)CCCn1c(Cn2c(=O)n(CC(F)(F)F)c3ccncc32)cc2cc(Cl)ccc21 [JNJ-53718678]
- SAE bronchiolitis ([1]; 1/12, cohort 1b, mid-dose, 6 mg/kg QD): 8%
- Any AE ([1]; All cohorts, n=37): 28 (76) no. (%)
- Any AE possibly related to placebo/JNJ-53718678 ([1]; All cohorts, n=37): 11 (30) no. (%)
- Any AE probably related to placebo/JNJ-53718678 ([1]; All cohorts, n=37): 1 (3) no. (%)
- Any worst grade 1 or 2 AE ([1]; All cohorts, n=37): 28 (76) no. (%)
- Any worst grade 3 or 4 AE ([1]; All cohorts, n=37): 1 (3) no. (%)
- Soft feces (AE) ([1]; All cohorts, n=37): 7 (19) no. (%)
- URTI (AE) ([1]; All cohorts, n=37): 8 (22) no. (%)
- Vomiting (AE) ([1]; All cohorts, n=37): 8 (22) no. (%)
- Serious AE ([1]; All cohorts, n=37, serious due to rehospitalization, not related to study drug): 2 (5) no. (%)
- Any AE ([1]; High (cohorts 1d,2c,3c), n=9): 7 (78) no. (%)
- Any AE possibly related to placebo/JNJ-53718678 ([1]; High (cohorts 1d,2c,3c), n=9): 2 (22) no. (%)
- Any AE probably related to placebo/JNJ-53718678 ([1]; High (cohorts 1d,2c,3c), n=9): 0 no. (%)
- Any worst grade 1 or 2 AE ([1]; High (cohorts 1d,2c,3c), n=9): 7 (78) no. (%)
- Any worst grade 3 or 4 AE ([1]; High (cohorts 1d,2c,3c), n=9): 0 no. (%)
- Serious AE ([1]; High (cohorts 1d,2c,3c), n=9): 0 no. (%)
- Soft feces (AE) ([1]; High (cohorts 1d,2c,3c), n=9): 0 no. (%)
- URTI (AE) ([1]; High (cohorts 1d,2c,3c), n=9): 3 (33) no. (%)
- Vomiting (AE) ([1]; High (cohorts 1d,2c,3c), n=9): 4 (44) no. (%)
- Any AE ([1]; Low (cohorts 1a,2a,3a), n=12): 9 (75) no. (%)
- Any AE possibly related to placebo/JNJ-53718678 ([1]; Low (cohorts 1a,2a,3a), n=12): 3 (25) no. (%)
- Any AE probably related to placebo/JNJ-53718678 ([1]; Low (cohorts 1a,2a,3a), n=12): 0 no. (%)
- Any worst grade 1 or 2 AE ([1]; Low (cohorts 1a,2a,3a), n=12): 9 (75) no. (%)
- Any worst grade 3 or 4 AE ([1]; Low (cohorts 1a,2a,3a), n=12): 0 no. (%)
- Soft feces (AE) ([1]; Low (cohorts 1a,2a,3a), n=12): 2 (17) no. (%)
- URTI (AE) ([1]; Low (cohorts 1a,2a,3a), n=12): 1 (8) no. (%)
- Vomiting (AE) ([1]; Low (cohorts 1a,2a,3a), n=12): 0 no. (%)
- Any AE ([1]; Mid (cohorts 1b,2b,3b), n=12): 10 (83) no. (%)
- Any AE possibly related to placebo/JNJ-53718678 ([1]; Mid (cohorts 1b,2b,3b), n=12): 4 (33) no. (%)
- Any AE probably related to placebo/JNJ-53718678 ([1]; Mid (cohorts 1b,2b,3b), n=12): 1 (8) no. (%)
- Any worst grade 1 or 2 AE ([1]; Mid (cohorts 1b,2b,3b), n=12): 10 (83) no. (%)
- Any worst grade 3 or 4 AE ([1]; Mid (cohorts 1b,2b,3b), n=12): 1 (8) no. (%)
- Soft feces (AE) ([1]; Mid (cohorts 1b,2b,3b), n=12): 3 (25) no. (%)
- URTI (AE) ([1]; Mid (cohorts 1b,2b,3b), n=12): 4 (33) no. (%)
- Vomiting (AE) ([1]; Mid (cohorts 1b,2b,3b), n=12): 3 (25) no. (%)
- Any AE ([1]; Mid-high (cohort 1c), n=4): 2 (50) no. (%)
- Any AE possibly related to placebo/JNJ-53718678 ([1]; Mid-high (cohort 1c), n=4): 2 (50) no. (%)
- Any AE probably related to placebo/JNJ-53718678 ([1]; Mid-high (cohort 1c), n=4): 0 no. (%)
- Any worst grade 1 or 2 AE ([1]; Mid-high (cohort 1c), n=4): 2 (50) no. (%)
- Any worst grade 3 or 4 AE ([1]; Mid-high (cohort 1c), n=4): 0 no. (%)
- Serious AE ([1]; Mid-high (cohort 1c), n=4): 0 no. (%)
- Soft feces (AE) ([1]; Mid-high (cohort 1c), n=4): 2 (50) no. (%)
- URTI (AE) ([1]; Mid-high (cohort 1c), n=4): 0 no. (%)
- Vomiting (AE) ([1]; Mid-high (cohort 1c), n=4): 1 (25) no. (%)
- Patients with AEs considered at least possibly related to JNJ-8678 ([1]; all JNJ-8678, 11/37): 30%
- Grade 3 AEs (bronchiolitis, reported as serious AE), number ([1]; all JNJ-8678, n=37): 1
- Tolerability in RSV-infected infants ([1]; oral, once daily for 7 days): well tolerated
- Deaths, grade 4 AEs, AEs leading to discontinuation ([1]; whole study): No deaths, grade 4 AEs, or AEs leading to study discontinuation or permanent discontinuation of study drug were reported
- Median time to clinical stability following the start of study treatment (RSV infection; placebo 56.7 hours): 47.4 h
- Median length of hospital stay (RSV infection; placebo 77.5 hours): 77.7 h
- Time after which all patients were clinically stable (RSV infection; placebo 121.1 hours): 123.5 h
- Maximum length of hospital stay observed (RSV infection; placebo 144.5 hours): 150.4 h
- 50% effective concentration (RSV-A and RSV-B strains): 0.09 to 9.50 ng/mL
- Mean AUC24h (CV%) [2, 3]: 6047.2 (17.5) ng × h/mL
- Mean Cmax (CV%) [2, 3]: 546.8 (35.7) ng/mL
- Mean Cmin (CV%) [2, 3]: 81.4 (58.8) ng/mL
- Mean AUC24h (CV%) [2, 4]: 7738.8 (27.4) ng × h/mL
- Mean Cmax (CV%) [2, 4]: 721.3 (31.2) ng/mL
- Mean Cmin (CV%) [2, 4]: 114.0 (77.7) ng/mL
- Mean Cmax (CV%) [2, 5]: 1960.5 (58.1) ng/mL
- Mean Cmin (CV%) [2, 5]: 155.5 (89.3) ng/mL
- Mean Cmax (CV%) [2, 6]: 3304.2 (12.3) ng/mL
- Mean Cmin (CV%) [2, 6]: 225.7 (66.5) ng/mL
- Mean Cmax (CV%) [2, 7]: 3346.9 (13.0) ng/mL
- Mean Cmin (CV%) [2, 7]: 244.1 (90.4) ng/mL
- Mean Cmax (CV%) [2, 8]: 4298.8 (11.2) ng/mL
- Mean Cmin (CV%) [2, 8]: 323.9 (95.7) ng/mL
- Target exposures ([2]; cohort 1c, ≥6–≤24 months, 8 mg/kg QD, AUC24h similar to adults): Cmin and Cmax target exposures were not reached
- Mean AUC24h (CV%) [2, 9]: 6658.4 (25.6) ng × h/mL
- Mean Cmax (CV%) [2, 9]: 727.5 (68.7) ng/mL
- Mean Cmin (CV%) [2, 9]: 88.3 (39.2) ng/mL
- Mean AUC24h (CV%) [2, 10]: 8620.9 (17.3) ng × h/mL
- Mean Cmax (CV%) [2, 10]: 938.0 (53.3) ng/mL
- Mean Cmin (CV%) [2, 10]: 124.0 (49.1) ng/mL
- Mean Cmax (CV%) [2, 11]: 2533.2 (25.0) ng/mL
- Mean Cmin (CV%) [2, 11]: 319.8 (16.9) ng/mL
- Mean Cmax (CV%) [2, 12]: 3021.8 (41.2) ng/mL
- Mean Cmin (CV%) [2, 12]: 363.0 (18.9) ng/mL
- Mean Cmax (CV%) [2, 13]: 2556.8 (…) ng/mL
- Mean Cmin (CV%) [2, 13]: 428.6 (…) ng/mL
- Mean Cmax (CV%) [2, 14]: 3131.0 (…) ng/mL
- Mean Cmin (CV%) [2, 14]: 517.3 (…) ng/mL
- Mean AUC24h (CV%) ([2]; cohort 2c (≥3 to <6 mo), 6 mg/kg QD oral, n=1, Day 7, listed as JNJ-8678, 6 mg/kg): 34 980 ng × h/mL
- Mean AUC24h (CV%) [2, 15]: 4495.6 (4.8) ng × h/mL
- Mean Cmax (CV%) [2, 15]: 374.2 (18.5) ng/mL
- Mean Cmin (CV%) [2, 15]: 72.6 (41.1) ng/mL
- Mean AUC24h (CV%) [2, 16]: 5827.0 (12.3) ng × h/mL
- Mean Cmax (CV%) [2, 16]: 498.0 (13.2) ng/mL
- Mean Cmin (CV%) [2, 16]: 100.9 (46.3) ng/mL
- Mean Cmax (CV%) [2, 17]: 958.2 (15.2) ng/mL
- Mean Cmin (CV%) [2, 17]: 342.9 (14.3) ng/mL
- Mean Cmax (CV%) [2, 18]: 1671.2 (14.6) ng/mL
- Mean Cmin (CV%) [2, 18]: 650.2 (15.5) ng/mL
- Mean Cmax (CV%) [2, 19]: 1866.6 (51.7) ng/mL
- Mean Cmin (CV%) [2, 19]: 458.7 (54.9) ng/mL
- Mean Cmax (CV%) [2, 20]: 3001.8 (25.1) ng/mL
- Mean Cmin (CV%) [2, 20]: 929.0 (62.1) ng/mL
- Mean AUC24h (CV%) ([2]; cohort 3c (>1 to <3 mo), 5 mg/kg QD oral, n=4, Day 7, listed as JNJ-8678, 5 mg/kg): 39 627 ng × h/mL
- Mean Cmax (CV%) [2, 21]: 2371.8 (70.8) ng/mL
- Mean Cmin (CV%) [2, 21]: 333.2 (62.3) ng/mL
- Mean Cmax (CV%) [2, 22]: 3389.4 (52.9) ng/mL
- Mean Cmin (CV%) [2, 22]: 615.9 (75.2) ng/mL
- Mean AUC24h (CV%) ([2]; cohort 1d (≥6 to ≤24 mo), 9 mg/kg QD oral, n=4, Day 7, listed as JNJ-8678, 9 mg/kg): 35 840 ng × h/mL

— paper PMC7744997 (Clinical Infectious Diseases: An Official Publication of …, 2020)
